Results reported in ChEMBL document CHEMBL1148767, “Synthesis and biological evaluation of the mitochondrial complex 1 inhibitor 2-[4-(4-fluorobutyl)benzylsulfanyl]-3-methylchromene-4-one as a potential cardiac positron emission tomography tracer” (J Med Chem, 2007).
Values belong to the compound of their own block, whether it stands above or below them.

Key:
[1] = Inhibition of bovine mitochondrial MC1; set-up: species or system Bos taurus
Summary of the method: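 Submitochondrial particles were sonicated from bovine heart mitochondria, final 45 µg/mL. Medium was 50 mM K2HPO4 pH 7.4, 0.4 µM antimycin A and 2 mM KCN. Inhibitor preincubated 4 min at varying concentrations. Reaction started with 100 µM decyl ubiquinone and 50 µM NADH at 37 °C. NADH oxidation read at 340 nm for 120 s. IC50 is 50% inhibition, referenced to a concurrent rotenone standard.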

Spleen [2] = test: Biodistribution in Sprague-Dawley rat spleen at 15 uCi, iv after 30 mins; format: ADME, organism-based; settings: in vivo, 0.5 h
Summary of the method: (§1)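 Male SD rats (300-400 g) anesthetized with sodium pentobarbital (50 mg/kg ip), left femoral vein cannulated. About 15 µCi of 18F tracer (specific activity 750-2000 Ci/mmol) in 0.3 mL 10% ethanol saline given iv. Sacrificed in CO2 at 30 or 120 min (n = 5 per time point). Tissues weighed, gamma-counted, decay-corrected, and expressed as %ID/g ± SD.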

Femur [3] = test: Biodistribution in Sprague-Dawley rat femur at 15 uCi, iv after 30 mins; format: ADME, organism-based; settings: in vivo, 0.5 h; summary of the method: as §1
Heart [4] = test: Biodistribution in Sprague-Dawley rat heart at 15 uCi, iv after 120 mins; format: ADME, organism-based; settings: in vivo, 2 h; summary of the method: as §1
Muscle tissue [5] = test: Biodistribution in Sprague-Dawley rat muscle at 15 uCi, iv after 120 mins; format: ADME, organism-based; settings: in vivo, 2 h; summary of the method: as §1
Femur [6] = test: Biodistribution in Sprague-Dawley rat femur at 15 uCi, iv after 120 mins; format: ADME, organism-based; settings: in vivo, 2 h; summary of the method: as §1
Kidney [7] = test: Biodistribution in Sprague-Dawley rat kidney at 15 uCi, iv after 120 mins; format: ADME, organism-based; settings: in vivo, 2 h; summary of the method: as §1
Kidney [8] = test: Biodistribution in Sprague-Dawley rat kidney at 15 uCi, iv after 30 mins; format: ADME, organism-based; settings: in vivo, 0.5 h; summary of the method: as §1
Brain [9] = test: Biodistribution in Sprague-Dawley rat brain at 15 uCi, iv after 30 mins; format: ADME, organism-based; settings: in vivo, 0.5 h; summary of the method: as §1
Spleen [10] = test: Biodistribution in Sprague-Dawley rat spleen at 15 uCi, iv after 120 mins; format: ADME, organism-based; settings: in vivo, 2 h; summary of the method: as §1
Liver [11] = test: Biodistribution in Sprague-Dawley rat liver at 15 uCi, iv after 120 mins; format: ADME, organism-based; settings: in vivo, 2 h; summary of the method: as §1
Blood [12] = test: Biodistribution in Sprague-Dawley rat blood at 15 uCi, iv after 30 mins; format: ADME, organism-based; settings: in vivo, 0.5 h; summary of the method: as §1
Heart [13] = test: Biodistribution in Sprague-Dawley rat heart at 15 uCi, iv after 30 mins; format: ADME, organism-based; settings: in vivo, 0.5 h; summary of the method: as §1
Liver [14] = test: Biodistribution in Sprague-Dawley rat liver at 15 uCi, iv after 30 mins; format: ADME, organism-based; settings: in vivo, 0.5 h; summary of the method: as §1
Lung [15] = test: Biodistribution in Sprague-Dawley rat lung at 15 uCi, iv after 30 mins; format: ADME, organism-based; settings: in vivo, 0.5 h; summary of the method: as §1
Brain [16] = test: Biodistribution in Sprague-Dawley rat brain at 15 uCi, iv after 120 mins; format: ADME, organism-based; settings: in vivo, 2 h; summary of the method: as §1
Muscle tissue [17] = test: Biodistribution in Sprague-Dawley rat muscle at 15 uCi, iv after 30 mins; format: ADME, organism-based; settings: in vivo, 0.5 h; summary of the method: as §1
Blood [18] = test: Biodistribution in Sprague-Dawley rat blood at 15 uCi, iv after 120 mins; format: ADME, organism-based; settings: in vivo, 2 h; summary of the method: as §1
Lung [19] = test: Biodistribution in Sprague-Dawley rat lung at 15 uCi, iv after 120 mins; format: ADME, organism-based; settings: in vivo, 2 h; summary of the method: as §1

Compound: CCCCc1ccc(COc2oc3ccccc3c(=O)c2C)cc1
IC50 [1]: 60 nM

Compound: CCCCc1ccc(CNc2oc3ccccc3c(=O)c2C)cc1
IC50 [1]: 57 nM

Compound: Cc1c(SCc2ccc(CCCCF)cc2)oc2ccccc2c1=O
IC50 [1]: 9 nM

Compound: Cc1c(OCc2ccc(CCCCF)cc2)oc2ccccc2c1=O
IC50 [1]: 33 nM

Compound: Cc1c(NCc2ccc(CCCCF)cc2)oc2ccccc2c1=O
IC50 [1]: 133 nM

Compound: Cc1c(SCc2ccc(CCCCOCCF)cc2)oc2ccccc2c1=O
IC50 [1]: 197 nM

Compound: CC(C)(C)c1ccc(CCOc2ncnc3ccccc23)cc1 [FENAZAQUIN]
IC50 [1]: 90 nM

Compound: CC(C)(C)c1ccc(CSc2cnn(C(C)(C)C)c(=O)c2Cl)cc1 [PYRIDABEN]
IC50 [1]: 8 nM

Compound: C=C(C)[C@H]1Cc2c(ccc3c2O[C@@H]2COc4cc(OC)c(OC)cc4[C@@H]2C3=O)O1 [ROTENONE]
IC50 [1]: 16 nM

Second part, the compound after the results:

IC50 [1]: 15 nM
Compound: Cc1c(SCc2ccc(COCCF)cc2)oc2ccccc2c1=O

Drug uptake (Spleen [2]): 0.41 % ID/g
Drug uptake (Femur [3]): 0.36 % ID/g
Drug uptake (Heart [4]): 1.52 % ID/g
Drug uptake (Muscle tissue [5]): 0.09 % ID/g
Drug uptake (Femur [6]): 0.74 % ID/g
Drug uptake (Kidney [7]): 0.59 % ID/g
Drug uptake (Kidney [8]): 1.93 % ID/g
Drug uptake (Brain [9]): 0.26 % ID/g
Drug uptake (Spleen [10]): 0.09 % ID/g
Drug uptake (Liver [11]): 0.6 % ID/g
Drug uptake (Blood [12]): 0.11 % ID/g
Drug uptake (Heart [13]): 2.24 % ID/g
Drug uptake (Liver [14]): 2 % ID/g
Drug uptake (Lung [15]): 0.32 % ID/g
Drug uptake (Brain [16]): 0.17 % ID/g
Drug uptake (Muscle tissue [17]): 0.06 % ID/g
Drug uptake (Blood [18]): 0.06 % ID/g
Drug uptake (Lung [19]): 0.12 % ID/g
Compound: Cc1c(SCc2ccc(CCCC[18F])cc2)oc2ccccc2c1=O

IC50 [1]: 52 nM
Compound: Cc1c(SCc2ccc(C(C)(C)C)cc2)oc2ccccc2c1=O

IC50 [1]: 16 nM
Compound: Cc1c(SCc2ccc(OCC(C)F)cc2)oc2ccccc2c1=O (stereo unspecified)

IC50 [1]: 52 nM
Compound: CCCCc1ccc(CSc2oc3ccccc3c(=O)c2C)cc1
